Test results as given in ChEMBL document CHEMBL3112447, “Discovery of 1-methyl-1H-imidazole derivatives as potent Jak2 inhibitors” (J Med Chem, 2014).
Active and inactive are the calls of the source. No cut-off for these calls is given here.

Experiments:
[1] = Volume of distribution at steady state in Wistar rat at 10 mg/kg, po and 3 mg/kg, iv; type: ADME, organism-based; settings: in vivo, read-out: Vdss
Outline: (§1)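 Rat pharmacokinetics. Oral dose 10 mg/kg in 0.1% HPMC. IV dose 3 mg/kg in 40% DMA/40% PEG/20% saline. Clearance, half-life, Vdss and oral bioavailability derived from the plasma profiles.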

[2] = Clearance in Wistar rat at 10 mg/kg, po and 3 mg/kg, iv; type: ADME, organism-based; settings: in vivo; outline: as §1
[3] = target: T1, Tyrosine-protein kinase JAK3 (Homo sapiens, UniProt P52333); experiment: Inhibition of human JAK3
T1 sequence (P52333 whole entry): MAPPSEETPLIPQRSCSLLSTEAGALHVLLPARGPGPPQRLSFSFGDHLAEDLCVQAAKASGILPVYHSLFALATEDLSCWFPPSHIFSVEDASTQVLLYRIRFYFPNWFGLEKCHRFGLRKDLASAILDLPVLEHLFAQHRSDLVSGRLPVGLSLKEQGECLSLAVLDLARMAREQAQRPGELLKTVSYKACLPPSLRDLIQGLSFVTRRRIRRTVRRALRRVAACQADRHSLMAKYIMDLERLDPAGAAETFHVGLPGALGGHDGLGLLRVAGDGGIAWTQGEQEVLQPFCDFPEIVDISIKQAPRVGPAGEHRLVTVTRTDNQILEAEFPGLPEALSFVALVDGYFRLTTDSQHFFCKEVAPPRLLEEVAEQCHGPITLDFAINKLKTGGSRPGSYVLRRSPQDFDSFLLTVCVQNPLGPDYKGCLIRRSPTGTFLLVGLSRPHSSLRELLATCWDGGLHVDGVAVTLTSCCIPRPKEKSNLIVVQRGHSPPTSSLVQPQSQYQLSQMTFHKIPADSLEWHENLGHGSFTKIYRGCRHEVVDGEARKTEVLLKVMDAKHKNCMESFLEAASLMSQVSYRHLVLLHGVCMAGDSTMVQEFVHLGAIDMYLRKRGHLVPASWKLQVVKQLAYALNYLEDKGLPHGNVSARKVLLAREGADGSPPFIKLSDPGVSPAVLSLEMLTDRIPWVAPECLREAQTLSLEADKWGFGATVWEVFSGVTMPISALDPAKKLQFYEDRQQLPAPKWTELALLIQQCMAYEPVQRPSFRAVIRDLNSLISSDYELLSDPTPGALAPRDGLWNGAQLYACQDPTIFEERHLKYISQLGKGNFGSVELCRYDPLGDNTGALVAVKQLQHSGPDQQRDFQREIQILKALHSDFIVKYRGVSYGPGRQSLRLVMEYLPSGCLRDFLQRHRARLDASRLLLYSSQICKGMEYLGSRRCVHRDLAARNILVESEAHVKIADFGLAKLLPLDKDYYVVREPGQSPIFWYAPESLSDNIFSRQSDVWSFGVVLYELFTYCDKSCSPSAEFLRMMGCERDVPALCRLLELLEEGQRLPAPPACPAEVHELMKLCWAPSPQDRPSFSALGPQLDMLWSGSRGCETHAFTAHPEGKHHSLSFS
Outline: (§2)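 Panel of 82 kinases. Radiometric filter-binding assay with ATP at or near Km. Compound tested at 0.01, 0.10 and 1.0 μM. Values expressed as minimum possible fold selectivity against Jak2.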

[4] = Cytotoxicity against human SET2 cells expressing Jak2 V617F mutant after 72 hrs by MTS assay; type: functional; settings: SET-2, 72 h
[5] = target: Tyrosine-protein kinase JAK1 (Mus musculus, UniProt P52332); experiment: (§3) Inhibition of Jak1 in mouse BA/F3 cells expressing TEL-Jak1 assessed as inhibition of STAT5 phosphorylation by Western blotting analysis; type: cell-based, BaF3
Sequence of Tyrosine-protein kinase JAK1 (P52332 whole entry): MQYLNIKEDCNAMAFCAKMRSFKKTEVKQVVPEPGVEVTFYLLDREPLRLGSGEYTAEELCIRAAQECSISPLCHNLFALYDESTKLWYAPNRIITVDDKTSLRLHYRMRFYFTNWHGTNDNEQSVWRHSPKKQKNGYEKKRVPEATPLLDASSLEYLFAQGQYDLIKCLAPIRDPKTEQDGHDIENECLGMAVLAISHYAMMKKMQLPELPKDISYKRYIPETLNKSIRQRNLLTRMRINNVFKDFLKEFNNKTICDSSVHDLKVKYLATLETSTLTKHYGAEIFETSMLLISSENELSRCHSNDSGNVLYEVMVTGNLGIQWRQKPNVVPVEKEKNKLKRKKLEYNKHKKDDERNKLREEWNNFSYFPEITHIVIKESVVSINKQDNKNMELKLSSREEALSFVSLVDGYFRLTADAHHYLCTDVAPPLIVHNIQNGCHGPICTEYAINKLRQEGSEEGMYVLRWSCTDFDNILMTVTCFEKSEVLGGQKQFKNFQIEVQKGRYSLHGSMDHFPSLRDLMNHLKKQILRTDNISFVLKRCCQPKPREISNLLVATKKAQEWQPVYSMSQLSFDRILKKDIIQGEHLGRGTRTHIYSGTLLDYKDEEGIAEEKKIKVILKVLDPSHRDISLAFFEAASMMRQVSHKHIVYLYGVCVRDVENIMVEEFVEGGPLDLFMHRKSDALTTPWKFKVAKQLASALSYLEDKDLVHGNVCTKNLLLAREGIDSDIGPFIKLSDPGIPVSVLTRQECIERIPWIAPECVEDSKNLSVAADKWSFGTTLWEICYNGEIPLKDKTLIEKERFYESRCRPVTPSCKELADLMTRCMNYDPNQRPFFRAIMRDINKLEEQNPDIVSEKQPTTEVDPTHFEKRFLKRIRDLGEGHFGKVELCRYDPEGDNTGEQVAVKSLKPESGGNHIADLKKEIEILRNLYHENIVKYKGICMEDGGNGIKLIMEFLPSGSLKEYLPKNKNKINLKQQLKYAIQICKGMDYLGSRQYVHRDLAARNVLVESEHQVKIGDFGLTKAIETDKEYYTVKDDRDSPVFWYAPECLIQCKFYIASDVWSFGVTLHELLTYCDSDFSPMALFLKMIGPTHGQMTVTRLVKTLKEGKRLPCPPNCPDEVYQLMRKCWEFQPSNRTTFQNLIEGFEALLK

[6] = target: Tyrosine-protein kinase JAK1 (Mus musculus) (UniProt P52332); experiment: as §3; type: cell-based; settings: BaF3
Sequence of Tyrosine-protein kinase JAK1 (Mus musculus) (P52332 whole entry): as above

[7] = tested on: Canis familiaris; experiment: AUC (0 to 12 hrs) in beagle dog at 10 mg/kg, po; type: ADME, organism-based, Canis lupus familiaris, Plasma; parameters: time < 12 hr, dose 10 mg/kg, route oral; settings: in vivo
Outline: (§4)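 Male beagle dogs. Oral dose 10 mg/kg in 0.1% HPMC, pH 2. IV dose 2.5 mg/kg in 20% TEG/D5W. […] Clearance, Vdss, half-life and oral bioavailability (F%) derived from the plasma profiles.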

[8] = tested on: Mus musculus; experiment: Toxicity in SCID mouse xenografted with human UKE1 cells assessed as body weight loss at 10 mg/kg, po bid administered for 14 days measured on day 31 (reference value: 7.1%); type: organism-based; parameters: dose 10 mg/kg, route oral; settings: in vivo, 336 h
Outline: (§5)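 UKE-1 cells mixed with matrigel implanted subcutaneously in female SCID mice. On day 15, mice randomized at a mean tumor volume of about 150 mm³. Oral gavage twice daily at 3 or 10 mg/kg, or vehicle, for 14 days. Tumor volume and body weight tracked through the dosing phase.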

[9] = target: Fibroblast growth factor receptor 1 (Homo sapiens, UniProt P11362); experiment: Inhibition of human FGFR1; outline: as §2
Sequence of Fibroblast growth factor receptor 1 (P11362 whole entry): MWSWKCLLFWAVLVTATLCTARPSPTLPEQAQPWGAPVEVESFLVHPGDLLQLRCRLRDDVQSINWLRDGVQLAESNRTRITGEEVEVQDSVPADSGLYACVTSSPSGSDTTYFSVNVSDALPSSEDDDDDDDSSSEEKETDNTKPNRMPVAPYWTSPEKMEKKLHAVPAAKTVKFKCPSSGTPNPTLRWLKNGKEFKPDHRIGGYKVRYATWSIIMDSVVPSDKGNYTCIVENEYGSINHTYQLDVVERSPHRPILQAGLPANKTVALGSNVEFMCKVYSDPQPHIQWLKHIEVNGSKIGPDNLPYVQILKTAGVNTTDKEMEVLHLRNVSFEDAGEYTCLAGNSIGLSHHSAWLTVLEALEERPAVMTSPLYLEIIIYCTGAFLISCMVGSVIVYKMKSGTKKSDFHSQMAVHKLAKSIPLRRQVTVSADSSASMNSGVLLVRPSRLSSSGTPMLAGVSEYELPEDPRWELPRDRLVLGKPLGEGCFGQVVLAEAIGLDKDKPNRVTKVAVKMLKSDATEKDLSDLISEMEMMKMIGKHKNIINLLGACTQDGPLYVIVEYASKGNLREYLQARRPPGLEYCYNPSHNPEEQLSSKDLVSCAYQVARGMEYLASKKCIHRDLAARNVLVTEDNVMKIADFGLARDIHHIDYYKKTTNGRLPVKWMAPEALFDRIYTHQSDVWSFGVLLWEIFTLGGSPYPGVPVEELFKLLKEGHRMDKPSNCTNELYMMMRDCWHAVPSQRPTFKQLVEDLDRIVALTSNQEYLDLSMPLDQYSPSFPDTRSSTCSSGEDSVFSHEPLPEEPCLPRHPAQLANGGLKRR

[10] = target: Vascular endothelial growth factor receptor 2 (Homo sapiens, UniProt P35968); experiment: Inhibition of human KDR; outline: as §2
[11] = target: High affinity nerve growth factor receptor (Homo sapiens, UniProt P04629); experiment: Inhibition of human TrkA; outline: as §2
Sequence of High affinity nerve growth factor receptor (P04629 whole entry): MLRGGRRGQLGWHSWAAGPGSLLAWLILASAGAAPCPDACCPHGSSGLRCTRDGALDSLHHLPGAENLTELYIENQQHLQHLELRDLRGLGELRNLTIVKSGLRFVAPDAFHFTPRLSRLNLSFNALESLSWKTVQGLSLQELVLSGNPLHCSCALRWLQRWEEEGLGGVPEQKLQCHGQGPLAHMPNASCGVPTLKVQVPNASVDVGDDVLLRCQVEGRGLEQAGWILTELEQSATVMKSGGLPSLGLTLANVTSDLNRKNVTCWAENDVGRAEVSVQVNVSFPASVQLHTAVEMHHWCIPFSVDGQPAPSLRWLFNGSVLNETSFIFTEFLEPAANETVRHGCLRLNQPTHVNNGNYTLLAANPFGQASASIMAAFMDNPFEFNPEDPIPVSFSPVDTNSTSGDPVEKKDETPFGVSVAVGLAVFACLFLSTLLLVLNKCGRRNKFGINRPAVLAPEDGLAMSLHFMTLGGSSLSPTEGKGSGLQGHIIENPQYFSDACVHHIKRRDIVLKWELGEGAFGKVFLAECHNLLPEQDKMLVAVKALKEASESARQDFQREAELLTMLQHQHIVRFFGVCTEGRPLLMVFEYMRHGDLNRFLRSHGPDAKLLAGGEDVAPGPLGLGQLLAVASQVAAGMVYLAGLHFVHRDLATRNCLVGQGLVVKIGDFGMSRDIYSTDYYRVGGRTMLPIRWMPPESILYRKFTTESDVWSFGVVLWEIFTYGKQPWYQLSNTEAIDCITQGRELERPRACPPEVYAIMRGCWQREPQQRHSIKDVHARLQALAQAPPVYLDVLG

[12] = tested on: Mus musculus; experiment: In vivo inhibition of Jak2 in mouse transfected with mouse BA/F3 cells expressing TEL-Jak2 assessed as inhibition of STAT5 phosphorylation at 3 to 10 mg/kg, po by Western blotting analysis; type: functional, organism-based; settings: BaF3, TDE = time-dependent effect
Outline: (§6)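 Mice bearing BaF3 TEL-JAK2 cells given a single oral dose of 3, 5 or 10 mg/kg and sacrificed at various times after dosing. Spleen lysates probed for phospho-STAT5 and total STAT5 by Western blot, and pSTAT5 inhibition assessed.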

[13] = tested on: Mus musculus; experiment: In vivo inhibition of Jak2 in mouse transfected with mouse BA/F3 cells expressing TEL-Jak2 assessed as inhibition of STAT5 phosphorylation at 10 mg/kg, po after 6 hrs by Western blotting analysis; type: functional, organism-based; parameters: dose 10 mg/kg; settings: BaF3; outline: as §6
[14] = target: Receptor-type tyrosine-protein kinase FLT3 (Homo sapiens, UniProt P36888); experiment: Inhibition of human Flt3; outline: as §2
Sequence of Receptor-type tyrosine-protein kinase FLT3 (P36888 whole entry): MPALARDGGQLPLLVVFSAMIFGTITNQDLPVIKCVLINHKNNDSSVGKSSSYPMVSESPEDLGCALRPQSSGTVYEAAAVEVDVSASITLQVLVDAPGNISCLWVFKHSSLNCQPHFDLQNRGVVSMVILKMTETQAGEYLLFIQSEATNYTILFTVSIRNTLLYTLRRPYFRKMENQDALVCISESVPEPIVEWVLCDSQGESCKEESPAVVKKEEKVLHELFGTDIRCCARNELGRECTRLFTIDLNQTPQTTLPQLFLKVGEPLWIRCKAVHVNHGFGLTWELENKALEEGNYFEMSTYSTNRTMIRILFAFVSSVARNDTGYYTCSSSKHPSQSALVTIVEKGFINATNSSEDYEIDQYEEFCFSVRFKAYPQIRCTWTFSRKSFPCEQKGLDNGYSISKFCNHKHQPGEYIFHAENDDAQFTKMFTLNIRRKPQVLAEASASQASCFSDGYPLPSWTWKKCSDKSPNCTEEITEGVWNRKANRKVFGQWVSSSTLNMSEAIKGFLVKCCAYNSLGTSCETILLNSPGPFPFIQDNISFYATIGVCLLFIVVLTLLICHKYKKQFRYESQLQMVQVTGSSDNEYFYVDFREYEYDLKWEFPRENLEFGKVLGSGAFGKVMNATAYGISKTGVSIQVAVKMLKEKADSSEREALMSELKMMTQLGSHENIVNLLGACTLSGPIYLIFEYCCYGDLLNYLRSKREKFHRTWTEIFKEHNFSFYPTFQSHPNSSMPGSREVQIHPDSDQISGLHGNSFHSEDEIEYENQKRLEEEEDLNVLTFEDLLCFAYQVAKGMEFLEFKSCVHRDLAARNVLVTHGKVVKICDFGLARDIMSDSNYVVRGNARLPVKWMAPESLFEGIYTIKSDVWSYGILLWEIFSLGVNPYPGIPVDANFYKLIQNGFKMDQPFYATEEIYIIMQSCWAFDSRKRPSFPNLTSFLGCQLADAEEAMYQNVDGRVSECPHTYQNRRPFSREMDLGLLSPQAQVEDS

[15] = Half life in beagle dog at 2.5 mg/kg, iv; type: ADME, organism-based, Canis lupus familiaris; parameters: dose 2.5 mg/kg, route intravenous; settings: in vivo; outline: as §4
[16] = target: Casein kinase II subunit alpha' (Homo sapiens, UniProt P19784); experiment: Inhibition of human CK2alpha2; outline: as §2
[17] = Antitumor activity against human UKE1 cells xenografted in SCID mouse assessed as tumor growth inhibition at 3 mg/kg, po bid administered for 14 days measured on day 28; type: functional; settings: read-out: TGI; outline: as §5
[18] = target: ALK tyrosine kinase receptor (Homo sapiens, UniProt Q9UM73); experiment: Inhibition of human ALK; outline: as §2
[19] = Cytotoxicity against mouse BA/F3 cells expressing TEL-Jak3 after 72 hrs by MTS assay; type: functional; settings: BaF3, 72 h
Outline: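 BaF3 cells transfected with the kinase domain of Jak1, Jak3 or Tyk2 (TEL fusions). Growth inhibition measured as the counter-screen for cellular selectivity.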

[20] = target: Non-receptor tyrosine-protein kinase TYK2 (Mus musculus, UniProt Q9R117); experiment: (§7) Inhibition of Tyk2 in mouse BA/F3 cells expressing TEL-Tyk2 assessed as inhibition of STAT5 phosphorylation by Western blotting analysis; type: cell-based; settings: baf3
Sequence of Non-receptor tyrosine-protein kinase TYK2 (Q9R117 whole entry, looked up): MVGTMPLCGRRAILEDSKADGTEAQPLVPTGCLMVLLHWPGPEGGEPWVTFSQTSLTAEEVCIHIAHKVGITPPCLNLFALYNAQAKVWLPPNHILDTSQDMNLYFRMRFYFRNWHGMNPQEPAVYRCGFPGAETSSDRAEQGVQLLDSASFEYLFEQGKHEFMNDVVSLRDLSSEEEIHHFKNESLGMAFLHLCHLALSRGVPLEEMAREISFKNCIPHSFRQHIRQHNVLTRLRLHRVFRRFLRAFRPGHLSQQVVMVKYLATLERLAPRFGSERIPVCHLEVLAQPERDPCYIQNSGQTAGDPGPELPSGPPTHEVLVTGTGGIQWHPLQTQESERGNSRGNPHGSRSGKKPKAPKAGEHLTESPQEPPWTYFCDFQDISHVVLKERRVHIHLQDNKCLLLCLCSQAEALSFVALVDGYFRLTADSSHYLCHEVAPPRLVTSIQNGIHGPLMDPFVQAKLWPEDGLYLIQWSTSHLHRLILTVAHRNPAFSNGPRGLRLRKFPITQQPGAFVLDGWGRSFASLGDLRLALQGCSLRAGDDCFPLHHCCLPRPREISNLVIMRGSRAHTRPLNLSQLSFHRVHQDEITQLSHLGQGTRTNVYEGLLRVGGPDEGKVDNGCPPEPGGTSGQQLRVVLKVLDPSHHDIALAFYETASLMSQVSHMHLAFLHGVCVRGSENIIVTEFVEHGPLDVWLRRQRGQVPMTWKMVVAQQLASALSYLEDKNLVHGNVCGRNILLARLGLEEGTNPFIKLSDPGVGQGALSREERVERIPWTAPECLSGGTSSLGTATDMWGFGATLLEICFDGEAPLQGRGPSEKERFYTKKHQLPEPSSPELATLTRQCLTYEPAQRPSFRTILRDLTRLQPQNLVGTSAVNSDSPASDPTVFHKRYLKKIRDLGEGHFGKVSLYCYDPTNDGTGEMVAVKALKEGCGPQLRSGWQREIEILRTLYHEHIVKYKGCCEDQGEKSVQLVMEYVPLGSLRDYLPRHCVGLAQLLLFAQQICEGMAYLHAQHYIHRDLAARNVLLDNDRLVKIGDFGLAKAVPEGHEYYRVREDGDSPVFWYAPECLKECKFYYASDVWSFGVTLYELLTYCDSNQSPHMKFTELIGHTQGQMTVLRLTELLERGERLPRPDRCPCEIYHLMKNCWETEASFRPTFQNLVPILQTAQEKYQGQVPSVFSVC

[21] = target: Non-receptor tyrosine-protein kinase TYK2 (Mus musculus) (UniProt Q9R117); experiment: as §7; type: cell-based; settings: BaF3
Sequence of Non-receptor tyrosine-protein kinase TYK2 (Mus musculus) (Q9R117 whole entry): as the sequence (Q9R117 whole entry, looked up) above

[22] = Half life in beagle dog at 10 mg/kg, po; type: ADME, organism-based, Canis lupus familiaris; parameters: dose 10 mg/kg, route oral; settings: in vivo; outline: as §4

Vd [1]: 2.2 L/kg
clearance [2]: 36 mL/min/kg
IC50 [3]: 35 nM
IC50 [5]: 260 nM
inhibition [6]: Dose-dependent effect
AUC [7]: 45 µM·h
IC50 [9]: 50 nM
IC50 [10]: 22 nM
IC50 [11]: 35 nM
IC50 [14]: 45 nM
half-life [15]: 12.4 h
IC50 [16]: 2.7 nM
IC50 [18]: 50 nM
IC50 [20]: 240 nM
inhibition [21]: Dose-dependent effect
half-life [22]: 7.6 h
SMILES: C[C@H](Nc1nc(Nc2cn(C)cn2)c2cc[nH]c2n1)c1ncc(F)cn1
GI50 [4]: 14 nM
Activity [8]: 3.1%
inhibition [12]: tde
inhibition [13]: Active
inhibition in vivo at 3 mg/kg [17]: 50%
GI50 [19]: 1800 nM
